According to ChEMBL document CHEMBL1153794, “Oleanane-type triterpenoids from Aceriphyllum rossii and their cytotoxic activity” (J Nat Prod, 2009):

Test system: MCF7
Experiment: Cytotoxic activity against human MCF7 cells after 48 hrs by MTT assay
Format: functional, cell-based
Settings: MCF7, 48 h
Outline: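 Modified MTT assay. Viable cells seeded at 1 × 10^4 per well in growth medium and incubated at 37 °C, 5% CO2. Samples dissolved in DMSO and diluted in growth medium to final concentrations of 5.0–150 µM. Optical density read on a microplate reader; IC50 values derived.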

Row | Structure (SMILES) | IC50
1 | CC1(C)CC[C@]2(C)CC[C@]3(C(=O)O)C(=CC[C@@H]4[C@@]5(C)CC[C@@H](OC(=O)/C=C/c6ccc(O)c(O)c6)C(C)(C)[C@@H]5CC[C@]43C)[C@@H]2C1 | > 150 µM
2 | C[C@@]1(C(=O)O)CC[C@]2(C)CC[C@]3(C)C(=CC[C@@H]4[C@@]5(C)CC[C@H](O)[C@@](C)(C(=O)O)[C@@H]5CC[C@]43C)[C@@H]2C1 | > 150 µM
3 | CC1(C)CC[C@]2(C)CC[C@]3(C(=O)O)C(=CC[C@@H]4[C@@]5(C)CC[C@@H](O)[C@@](C)(CO)[C@@H]5CC[C@]43C)[C@@H]2C1 [ACERIPHYLLIC ACID A] | > 150 µM
4 | CC(=O)O[C@@H]1CC[C@@]2(C)[C@@H](CC[C@]3(C)[C@@H]2CC=C2[C@@H]4CC(C)(C)CC[C@]4(C)CC[C@]23C(=O)O)[C@]1(C)C(=O)O | 58.4 µM
5 | CC1(C)CC[C@]2(C)CC[C@]3(C(=O)O)C(=CC[C@@H]4[C@@]5(C)CCC(=O)C(C)(C)[C@@H]5CC[C@]43C)[C@@H]2C1 | 53.6 µM
6 | CC1(C)CC[C@]2(C(=O)O)CC[C@]3(C)C(=CC[C@@H]4[C@@]5(C)CC[C@H](O)C(C)(C)[C@@H]5CC[C@]43C)[C@@H]2C1 [OLEANOLIC_ACID] | > 150 µM
7 | CC(=O)O[C@@H]1CC[C@@]2(C)[C@@H](CC[C@]3(C)[C@@H]2CC=C2[C@@H]4C[C@](C)(C(=O)O)CC[C@]4(C)CC[C@]23C)[C@]1(C)C(=O)O | > 150 µM
8 | CC1(C)[C@@H](O)CC[C@]2(C)[C@H]3CC=C4[C@@H]5C[C@](C)(C(=O)O)CC[C@]5(C)CC[C@@]4(C)[C@]3(C)CC[C@@H]12 | > 150 µM
9 | CC1(C)CC[C@]2(C)CC[C@]3(C(=O)O)C(=CC[C@@H]4[C@@]5(C)CC[C@H](O)C(C)(C)[C@@H]5CC[C@]43C)[C@@H]2C1 | > 150 µM
10 | CC1(C)CC[C@]2(C)CC[C@]3(C(=O)O)C(=CC[C@@H]4[C@@]5(C)CC[C@H]6OC(C)(C)OC[C@@]6(C)[C@@H]5CC[C@]43C)[C@@H]2C1 | > 150 µM
11 | CC1(C)CC[C@]2(C)CC[C@]3(C(=O)O)C(=CC[C@@H]4[C@@]5(C)CC[C@@H](O)[C@@](C)(C=O)[C@@H]5CC[C@]43C)[C@@H]2C1 | 47 µM
12 | CC1(C)CC[C@]2(C)CC[C@]3(C(=O)O)C(=CC[C@@H]4[C@@]5(C)CCC(=O)[C@@](C)(CO)[C@@H]5CC[C@]43C)[C@@H]2C1 | 39.2 µM
13 | C[C@@]1(C(=O)O)CC[C@]2(C)CC[C@]3(C)C(=CC[C@@H]4[C@@]5(C)CC[C@@H](O)[C@@](C)(C(=O)O)[C@@H]5CC[C@]43C)[C@@H]2C1 | 62.4 µM
14 | C[C@@]1(C(=O)O)CC[C@]2(C)CC[C@]3(C)C(=CC[C@@H]4[C@@]5(C)CC[C@H](O)[C@@](C)(CO)[C@@H]5CC[C@]43C)[C@@H]2C1 | 107 µM

Test system: not listed separately
Experiment: Cytotoxicity activity against mouse LLC cells after 48 hrs by MTT assay
Settings: Lewis lung carcinoma

Row | Structure (SMILES) | IC50
15 | CC1(C)CC[C@]2(C)CC[C@]3(C(=O)O)C(=CC[C@@H]4[C@@]5(C)CC[C@@H](OC(=O)/C=C/c6ccc(O)c(O)c6)C(C)(C)[C@@H]5CC[C@]43C)[C@@H]2C1 | > 150 µM
16 | C[C@@]1(C(=O)O)CC[C@]2(C)CC[C@]3(C)C(=CC[C@@H]4[C@@]5(C)CC[C@H](O)[C@@](C)(C(=O)O)[C@@H]5CC[C@]43C)[C@@H]2C1 | > 150 µM
17 | CC1(C)CC[C@]2(C)CC[C@]3(C(=O)O)C(=CC[C@@H]4[C@@]5(C)CC[C@@H](O)[C@@](C)(CO)[C@@H]5CC[C@]43C)[C@@H]2C1 [ACERIPHYLLIC ACID A] | 8.36 µM
18 | CC(=O)O[C@@H]1CC[C@@]2(C)[C@@H](CC[C@]3(C)[C@@H]2CC=C2[C@@H]4CC(C)(C)CC[C@]4(C)CC[C@]23C(=O)O)[C@]1(C)C(=O)O | > 150 µM
19 | CC1(C)CC[C@]2(C)CC[C@]3(C(=O)O)C(=CC[C@@H]4[C@@]5(C)CCC(=O)C(C)(C)[C@@H]5CC[C@]43C)[C@@H]2C1 | > 150 µM
20 | CC1(C)CC[C@]2(C(=O)O)CC[C@]3(C)C(=CC[C@@H]4[C@@]5(C)CC[C@H](O)C(C)(C)[C@@H]5CC[C@]43C)[C@@H]2C1 [OLEANOLIC_ACID] | > 150 µM
21 | CC(=O)O[C@@H]1CC[C@@]2(C)[C@@H](CC[C@]3(C)[C@@H]2CC=C2[C@@H]4C[C@](C)(C(=O)O)CC[C@]4(C)CC[C@]23C)[C@]1(C)C(=O)O | > 150 µM
22 | CC1(C)[C@@H](O)CC[C@]2(C)[C@H]3CC=C4[C@@H]5C[C@](C)(C(=O)O)CC[C@]5(C)CC[C@@]4(C)[C@]3(C)CC[C@@H]12 | 16.6 µM
23 | CC1(C)CC[C@]2(C)CC[C@]3(C(=O)O)C(=CC[C@@H]4[C@@]5(C)CC[C@H](O)C(C)(C)[C@@H]5CC[C@]43C)[C@@H]2C1 | 7.63 µM
24 | CC1(C)CC[C@]2(C)CC[C@]3(C(=O)O)C(=CC[C@@H]4[C@@]5(C)CC[C@H]6OC(C)(C)OC[C@@]6(C)[C@@H]5CC[C@]43C)[C@@H]2C1 | > 150 µM
25 | CC1(C)CC[C@]2(C)CC[C@]3(C(=O)O)C(=CC[C@@H]4[C@@]5(C)CC[C@@H](O)[C@@](C)(C=O)[C@@H]5CC[C@]43C)[C@@H]2C1 | 39.2 µM
26 | CC1(C)CC[C@]2(C)CC[C@]3(C(=O)O)C(=CC[C@@H]4[C@@]5(C)CCC(=O)[C@@](C)(CO)[C@@H]5CC[C@]43C)[C@@H]2C1 | 6.56 µM
27 | C[C@@]1(C(=O)O)CC[C@]2(C)CC[C@]3(C)C(=CC[C@@H]4[C@@]5(C)CC[C@@H](O)[C@@](C)(C(=O)O)[C@@H]5CC[C@]43C)[C@@H]2C1 | 47.8 µM
28 | C[C@@]1(C(=O)O)CC[C@]2(C)CC[C@]3(C)C(=CC[C@@H]4[C@@]5(C)CC[C@H](O)[C@@](C)(CO)[C@@H]5CC[C@]43C)[C@@H]2C1 | > 150 µM
